We go through 13 molecules from ChEMBL document CHEMBL4020837, “Identification of Eukaryotic Translation Elongation Factor 1-α 1 Gamendazole-Binding Site for Binding of 3-Hydroxy-4(1 H)-quinolinones as Novel Ligands with Anticancer Activity” (J Med Chem, 2018).

Assay [1] concerns the target T1, Elongation factor 1-alpha 1 (Homo sapiens) (UniProt P68104).
T1 sequence (whole entry): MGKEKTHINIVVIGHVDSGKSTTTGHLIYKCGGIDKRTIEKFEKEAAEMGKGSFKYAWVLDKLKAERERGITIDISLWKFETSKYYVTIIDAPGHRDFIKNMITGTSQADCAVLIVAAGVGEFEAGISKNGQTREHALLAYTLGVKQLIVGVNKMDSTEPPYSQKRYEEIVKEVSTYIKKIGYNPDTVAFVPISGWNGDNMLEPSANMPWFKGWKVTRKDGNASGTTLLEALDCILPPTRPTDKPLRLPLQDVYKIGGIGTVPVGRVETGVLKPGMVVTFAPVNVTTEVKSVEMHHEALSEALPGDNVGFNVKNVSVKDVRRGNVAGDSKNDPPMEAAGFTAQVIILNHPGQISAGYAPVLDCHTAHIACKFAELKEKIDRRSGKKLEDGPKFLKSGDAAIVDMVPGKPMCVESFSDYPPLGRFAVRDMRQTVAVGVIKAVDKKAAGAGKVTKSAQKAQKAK
Kind of assay: Binding affinity to eEF1A1 in human CCRF-CEM cells after 30 mins by Western blot method. It is filed as cell-based.

Assay [2] deals with Pyruvate kinase PKM (Homo sapiens) (UniProt P14618). Kind of assay: Binding affinity to PKM2 in human CCRF-CEM cells after 30 mins by Western blot method. In kind it is cell-based. (Immunoblotting shows a protein as a band on a membrane.)
The target in assay [3] is Actin, cytoplasmic 1 (Homo sapiens) (UniProt P60709). Kind of assay: Binding affinity to beta-actin in human CCRF-CEM cells after 30 mins by Western blot method. It is filed as cell-based.
The target in assay [4] is T1, Elongation factor 1-alpha 1 (Homo sapiens). Kind of assay: Binding affinity to recombinant human eEF1A1 expressed in HEK293 cells by ITC. In short, it runs like this:
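Isothermal titration calorimetry recorded the heat changes on titrating ligand into eEF1A1. Binding enthalpy and association constant (Ka) were derived from the titration profiles.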
For orientation: In ITC the heat of successive injections is recorded.

Assay [5] relates to A549. As to the kind of experiment: Antiproliferative activity against human A549 cells after 72 hrs by MTT assay. Conditions: A549, 72 h. In kind it is functional, cell-based. For orientation: Formazan colour is commonly taken as a measure of viable cells.
In assay [6] the test system is U2OS. Kind of assay: Antiproliferative activity against human U2OS cells after 72 hrs by MTT assay. In kind it is functional, cell-based.
The test system of assay [7] is CCRF-CEM. As to the kind of experiment: Antiproliferative activity against human CCRF-CEM cells after 72 hrs by MTT assay. It is filed as functional, cell-based.
Assay [8] in a line: Antiproliferative activity against human CEM-DNR-bulk cells after 72 hrs by MTT assay. It is filed as functional, cell-based.
For another assay, the system named is HCT-116. Kind of assay: Antiproliferative activity against human HCT116 cells after 72 hrs by MTT assay. In kind it is functional, cell-based. The conditions noted are these: HCT-116, 72 h.
In assay [9] the test system is K562. Kind of assay: Antiproliferative activity against human K562 cells after 72 hrs by MTT assay. In kind it is functional, cell-based. Conditions: K562, 72 h.
Assay [10] concerns K562. As to the kind of experiment: Antiproliferative activity against taxol resistant human K562 cells after 72 hrs by MTT assay. Conditions: K562, 72 h. In kind it is functional, cell-based.
The subject of assay [11] is BJ. As to the kind of experiment: Antiproliferative activity against human BJ cells after 72 hrs by MTT assay. It is filed as cell-based.
For assay [12], the target named is T1, Elongation factor 1-alpha 1 (Homo sapiens). Kind of assay: Binding affinity to eEF1A1 in human CCRF-CEM cells after 30 mins by HPLC-MS based SDS-PAGE analysis. In kind it is cell-based. The method, boiled down:
(§1)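 Biotinylated 3-HQ ligands (one linked via the quinolinone benzene ring, one via the 2-phenyl ring) were immobilized on streptavidin magnetic beads and incubated with total protein lysate from CCRF-CEM cells. Bound proteins were released, resolved by SDS-PAGE, and identified by mass spectrometry.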

Assay [13] deals with Pyruvate kinase PKM (Homo sapiens) (UniProt P14618). As to the kind of experiment: Binding affinity to PKM2 in human CCRF-CEM cells after 30 mins by HPLC-MS based SDS-PAGE analysis. In kind it is cell-based. The method, boiled down: as §1
Assay [14] concerns the target Actin, cytoplasmic 1 (Homo sapiens) (UniProt P60709). Kind of assay: Binding affinity to beta-actin in human CCRF-CEM cells after 30 mins by HPLC-MS based SDS-PAGE analysis. In kind it is cell-based. The method, boiled down:
as §1

Assay [15] has as its system K562. Kind of assay: Antiproliferative activity against taxol resistant human K562 cells by MTT assay. It is filed as functional, cell-based.
Assay [16] relates to CCRF-CEM. As to the kind of experiment: Antiproliferative activity against human CCRF-CEM cells by MTT assay. In kind it is functional, cell-based.
Assay [17] in a line: Antiproliferative activity against human CEM-DNR-bulk cells by MTT assay. It is filed as functional, cell-based.
Assay [18] concerns U2OS. Kind of assay: Antiproliferative activity against human U2OS cells by MTT assay. In kind it is functional, cell-based.
The test system of assay [19] is K562. As to the kind of experiment: Antiproliferative activity against human K562 cells by MTT assay. In kind it is functional, cell-based.
For assay [20], the system named is A549. Kind of assay: Antiproliferative activity against human A549 cells by MTT assay. In kind it is functional, cell-based.
Assay [21] has as its system BJ. Kind of assay: Antiproliferative activity against human BJ cells by MTT assay. In kind it is cell-based.

Active and inactive are the calls of the source. No cut-off for these calls is given here.

Pyruvate kinase PKM (Homo sapiens), sequence (P14618 2-531 limits assumed): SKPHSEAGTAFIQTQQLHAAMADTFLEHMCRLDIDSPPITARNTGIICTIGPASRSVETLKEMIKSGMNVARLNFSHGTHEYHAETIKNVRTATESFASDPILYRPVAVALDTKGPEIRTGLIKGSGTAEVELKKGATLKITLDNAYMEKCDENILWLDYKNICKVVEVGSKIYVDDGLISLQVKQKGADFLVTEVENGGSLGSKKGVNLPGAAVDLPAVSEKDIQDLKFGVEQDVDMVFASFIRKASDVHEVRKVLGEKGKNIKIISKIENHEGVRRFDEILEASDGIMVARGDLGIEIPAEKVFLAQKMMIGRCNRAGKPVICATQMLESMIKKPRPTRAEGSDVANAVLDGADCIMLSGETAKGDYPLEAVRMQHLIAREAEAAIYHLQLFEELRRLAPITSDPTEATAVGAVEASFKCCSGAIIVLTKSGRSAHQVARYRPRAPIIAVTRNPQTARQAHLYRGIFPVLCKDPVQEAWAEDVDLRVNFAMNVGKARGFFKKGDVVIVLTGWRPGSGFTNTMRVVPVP

With `O=C1N[C@H]2[C@H](CS[C@H]2CCCCC(=O)OCCOCCOCCOCCOCCOCCOCCOCCOCCOCCNc2ccc(-c3[nH]c4ccccc4c(=O)c3O)cc2[N+](=O)[O-])N1`, the result in assay [1], in [2] and in [3] was inactive.
For `O=C(O)c1cc(-c2[nH]c3ccccc3c(=O)c2O)ccc1N1CCCCC1`, the Ka in assay [4] came to 2.54 ×10⁶ /M. In addition, the IC50 in the assay on A549 [5] worked out at 50 µM; with U2OS [6], 50 µM; in the assay on CCRF-CEM [7], 49.6 µM; in assay [8], 50 µM; in the assay with HCT-116, 50 µM; in the assay on K562 [9], 50 µM. Besides, the IC50 in the assay with K562 [10] and in the assay with BJ [11] was 50 µM in each case.
`NC(=O)c1cc(-c2[nH]c3cc(C(=O)NCc4ccccc4)ccc3c(=O)c2O)ccc1N1CCCCC1`: in assay [4], the Ka was determined as 1.81 ×10⁷ /M. Further, the half-maximal inhibitory concentration (IC50) in the assay on A549 [5] is 3.77 µM; with U2OS [6], 0.58 µM; in the assay on CCRF-CEM [7], 1.73 µM; in [8], above 50 µM; in the assay with HCT-116, 1.01 µM; with K562 [9], 8.3 µM. In addition, the 50% inhibitory concentration (IC50) in the assay with K562 [10] and in the assay with BJ [11] was above 50 µM each time.
In the case of `O=c1c(O)c(-c2ccccc2)[nH]c2ccccc12`, in [4], the Ka result is “inactive”. Also, the IC50 is above 50 µM in the assay with A549 [5]; 47 µM with U2OS [6]; 26.7 µM with CCRF-CEM [7]; 22.5 µM in assay [8]; 44.2 µM in the assay with HCT-116; 48 µM in the assay with K562 [9]. The IC50 in the assay on K562 [10] was 27.4 µM; in the assay with BJ [11], above 50 µM.
`O=C(O)/C=C/c1nn(Cc2ccc(Cl)cc2Cl)c2cc(C(F)(F)F)ccc12`: the Ka in assay [4] was 1.27 ×10⁷ /M.
Turning to `CCNc1ccc(-c2[nH]c3cc(C(=O)NCCOCCOC(=O)CCCC[C@@H]4SC[C@@H]5NC(=O)N[C@@H]54)ccc3c(=O)c2O)cc1[N+](=O)[O-]`, the result in [12], in [13], in [14], in assay [1], in assay [2] and in [3] was Active.
With `CCN(CC)c1ccc(-c2[nH]c3ccccc3c(=O)c2O)cc1[N+](=O)[O-]`, the IC50 in the assay with K562 [15] stood at 2.71 µM; in the assay with CCRF-CEM [16], 1.72 µM; in assay [17], 6.75 µM; in the assay on U2OS [18], 8.57 µM; in the assay on K562 [19], 0.75 µM; with A549 [20] it was 1.89 µM. Moreover, half-maximal inhibition in the assay with BJ [21] (IC50) was put at 9.73 µM.
`NC(=O)c1cc(-c2[nH]c3ccccc3c(=O)c2O)ccc1N1CCCCC1`: the Ka in assay [4] came out at 2.9 ×10⁶ /M. Also, the IC50 in the assay on A549 [5] came to 9.96 µM; with U2OS [6], 26 µM; in the assay with CCRF-CEM [7] it was 3.34 µM; in assay [8], 21.4 µM; in the assay with HCT-116 it was 4.46 µM; in the assay on K562 [9], 7.1 µM. Also, the figures for the IC50 in the assay with K562 [10] and with BJ [11] were 6.41 µM and 48.9 µM, respectively.
As to `NC(=O)c1cc(-c2[nH]c3ccccc3c(=O)c2O)ccc1N1CCOCC1`, in assay [4], the Ka was 6.8 ×10⁶ /M. For the same molecule, the IC50 with A549 [5] came to 44.4 µM; with U2OS [6] it was 50 µM; with CCRF-CEM [7] it was 16.2 µM; in assay [8], 50 µM; in the assay with HCT-116 it was 30.6 µM; in the assay with K562 [9], 50 µM. Also, the IC50 with K562 [10] and in the assay with BJ [11] was 50 µM in each case.
Turning to `CCNc1ccc(-c2[nH]c3ccccc3c(=O)c2O)cc1[N+](=O)[O-]`, the IC50 with K562 [15] turned out to be 1.96 µM; in the assay on CCRF-CEM [16], 1.42 µM; in assay [17], 3.01 µM; in the assay with U2OS [18], 9.98 µM; in the assay on K562 [19], 0.66 µM; in the assay on A549 [20], 0.94 µM. The molecule further registered an IC50 in the assay on BJ [21] of 9.39 µM.
Regarding `O=C(O)c1cc(-c2[nH]c3ccccc3c(=O)c2O)ccc1N1CCOCC1`, the Ka in [4] is 1.03 ×10⁷ /M. In addition, the IC50 was determined as 50 µM in the assay with A549 [5]; 50 µM with U2OS [6]; 49.6 µM in the assay with CCRF-CEM [7]; 50 µM in assay [8]; 50 µM in the assay on HCT-116; 50 µM with K562 [9]. Besides, the IC50 with K562 [10] and in the assay on BJ [11] was 50 µM throughout.
On to `O=c1c(O)c(-c2ccc(N3CCCCC3)c([N+](=O)[O-])c2)[nH]c2ccccc12`, for which the IC50 in the assay on K562 [15] stood at 2.02 µM; in the assay with CCRF-CEM [16], 1.55 µM; in [17], 3 µM; in the assay on U2OS [18], 7.51 µM; with K562 [19], 0.75 µM; in the assay on A549 [20], 1.62 µM. In the assay with BJ [21], this molecule had an IC50 of 9.83 µM.
Take `CCCCCNC(=O)c1ccc2c(=O)c(O)c(-c3ccc(N4CCCCC4)c(C(N)=O)c3)[nH]c2c1`: in assay [4], the Ka was determined as 5.3 ×10⁶ /M. In addition, the IC50 worked out at 1.89 µM with A549 [5]; 0.56 µM in the assay with U2OS [6]; 1.73 µM in the assay with CCRF-CEM [7]; 8.03 µM in [8]; 0.64 µM with HCT-116; 2.39 µM with K562 [9]. Moreover, the IC50 in the assay with K562 [10] was 32.7 µM; in the assay on BJ [11], 10.2 µM.

In general, IC50 refers to the midpoint of a concentration-inhibition curve. A low value points to higher potency.
